From ChEMBL document CHEMBL4613270, “Structure-Activity Relationship Study Enables the Discovery of a Novel Berberine Analogue as the RXRα Activator to Inhibit Colon Cancer” (J Med Chem, 2020)
pIC50: −log10 of the molar value.

Test system: KM12C
Assay: Inhibition of cell proliferation of human KM12C cells incubated for 15 hrs by MTT assay
Type: functional, cell-based
Summary of the method: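 Cells plated at 1×10⁴ per well, incubated overnight at 37 °C, then exposed to a concentration series for 15 h. MTT (5 mg/mL stock) added for 4 h at 37 °C. Formazan dissolved in DMSO and absorbance read at 570 nm. IC50 derived from the dose-response curve.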

SMILES | pIC50
COc1cc2c(cc1OC)-c1cc3cccc(OC)c3c[n+]1CC2 | 3.78
COc1ccc2cc3[n+](cc2c1)CCc1cc2c(cc1-3)OCO2 | 4.28
COc1cc2c(cc1OC)-c1cc3ccccc3c[n+]1CC2 | < 3.22
COc1cc2c(cc1OC)-c1cc3c(OC)cccc3c[n+]1CC2 | 3.57
COc1cc2cc3[n+](cc2cc1OC)CCc1cc2c(cc1-3)OCO2 [PSEUDOBERBERINE] | 3.33
c1ccc2c[n+]3c(cc2c1)-c1cc2c(cc1CC3)OCO2 | 4.10
COc1ccc2c(c1)CC[n+]1cc3cc(OC)c(OC)cc3cc1-2 | 4.08
COc1cc2c(cc1OC)-c1cc3cc(OC)c(OC)cc3c[n+]1CC2 | < 3.22
COc1cc2c(cc1OC)-c1cc3ccc(OC)c(OC)c3c[n+]1CC2 [PALMATINE CHLORIDE] | 3.41
COc1ccc2c(c1)CC[n+]1cc3c(OC)c(OC)ccc3cc1-2 | 4.42
COc1ccc2c(c1)CC[n+]1cc3ccccc3cc1-2 | 3.89
COc1ccc2c(c1)CC[n+]1cc3cc4c(cc3cc1-2)OCO4 | 4.33
COc1cccc2c[n+]3c(cc12)-c1cc2c(cc1CC3)OCO2 | 3.93
c1c2c(cc3c1OCO3)-c1cc3cc4c(cc3c[n+]1CC2)OCO4 | 4.24
